Where two headings read alike, the source gives them in different places.
Experiments:
[1] = system: SV2A binding in the hippocampus; settings: APP/PS1 mice vs WT, [^11C]UCB-J PET; cited from earlier work
[2] = target: T1, SV2A (Mus musculus, UniProt Q9JIS5); experiment: Dynamic small animal PET imaging of mouse brain with [^18F]SynVesT-1; type: in vivo
Procedure, shortened: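 Female WT (C57BL/6J) and APP/PS1 mice, 88 ± 4 weeks, n = 3 each, under 1.5–2.5% isoflurane on a heating pad. Radiotracer given as an i.v. lateral tail-vein bolus (10.28 ± 3.74 MBq in 0.1 mL). Baseline emission data acquired 0–90 min p.i. on small-animal PET/CT. OSEM3D/MAP reconstruction with decay, attenuation, scatter, normalization and randoms corrections. Images co-registered to mouse brain atlas space for regional time-activity curves.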

[3] = target: T1, SV2A; type: binding
Procedure, shortened: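 Mouse brain homogenate in 50 mM Tris-HCl with 2 mM MgCl2, pH 7.4, at 0.01 mg protein per well. Unlabelled ligand added from standard solutions of 0.1–50,000 nM, plus radioligand (~0.074 MBq, 2.3 nM). Shaken at 37 °C for 30 min, filters washed twice with buffer, then gamma counted. Binding expressed as pmol/mg protein. Nonspecific binding defined with 0.05 mM unlabelled ligand. Specific binding plotted against log total (hot + cold) ligand concentration.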

[4] = target: T1, SV2A; type: binding; remark: listed apart in the source
[5] = target: SV2A; settings: rat brain homogenate; cited from earlier work
[6] = target: SV2A; settings: [^3H]UCB-J competitive binding, rat whole brain; cited from earlier work
[7] = rodent brain, from time-activity curves

T1 sequence (Q9JIS5 whole entry): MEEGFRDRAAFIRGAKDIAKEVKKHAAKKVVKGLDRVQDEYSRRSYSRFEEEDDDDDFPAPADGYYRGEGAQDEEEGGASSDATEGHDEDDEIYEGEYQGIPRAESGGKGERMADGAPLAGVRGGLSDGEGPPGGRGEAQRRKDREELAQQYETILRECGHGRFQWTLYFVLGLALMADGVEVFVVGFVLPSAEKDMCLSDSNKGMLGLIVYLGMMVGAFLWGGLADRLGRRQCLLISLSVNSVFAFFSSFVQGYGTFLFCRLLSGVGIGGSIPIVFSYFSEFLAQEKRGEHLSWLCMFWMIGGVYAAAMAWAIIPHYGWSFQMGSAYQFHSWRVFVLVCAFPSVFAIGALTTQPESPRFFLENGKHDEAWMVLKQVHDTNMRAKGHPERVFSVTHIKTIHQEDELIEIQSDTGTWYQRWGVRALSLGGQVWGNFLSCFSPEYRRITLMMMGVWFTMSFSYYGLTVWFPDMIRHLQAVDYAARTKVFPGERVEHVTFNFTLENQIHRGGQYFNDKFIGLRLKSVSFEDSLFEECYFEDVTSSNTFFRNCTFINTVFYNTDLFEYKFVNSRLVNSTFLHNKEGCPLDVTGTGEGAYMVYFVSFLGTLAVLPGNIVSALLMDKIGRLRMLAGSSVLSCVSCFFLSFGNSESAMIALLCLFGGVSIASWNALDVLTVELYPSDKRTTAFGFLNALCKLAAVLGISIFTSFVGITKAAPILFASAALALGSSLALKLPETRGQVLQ

In the case of `CN1CCN(CCOc2cc(OC3CCOCC3)c3c(Nc4c(Cl)ccc5c4OCO5)ncnc3c2)CC1` [saracatinib], the “Effect of treatment on decreased hippocampal SV2A binding” value [1] is listed as “restored to the same level as the WT mice”.

In the case of `Cc1cnccc1CN1C[C@@H](c2cc(F)cc([18F])c2)CC1=O` [[^18F]SynVesT-1, (R)-4-(3-Fluoro-5-(fluoro-^18F)phenyl)-1-((3-methylpyridin-4-yl)methyl)pyrrolidin-2-one], the “Time of peak of brain time-activity curves” value ([2]; WT and APP/PS1 mice, i.v. bolus, 0–90 min scan) is reported as ≤ 20 min p.i, the BBB penetration [2, 7] is reported as “efficient BBB penetration” and the “Binding kinetics in brain” value [2, 7] is reported as “reversible binding kinetics”. For the same compound, the Bmax ([3]; mouse brain homogenate) was 4.54 pmol/mg protein, the “Bmax (range over homologous competitive and autoradiographic saturation assays)” value ([3]; rodent brain tissue) was 4.5–18 pmol/mg protein and the Bmax ([4]; WT mouse brain sections) was 1.8 ± 0.1 pmol/mg of brain tissue. For the same compound, the Bmax ([4]; WT mouse brain sections, assuming 10% of brain tissue is protein) was 18 ± 1 pmol/mg protein and the “Radioligand concentration at which total binding appeared to saturate” value ([4]; mouse brain sections) was “above 25 nM”.

In the case of `Cc1cnccc1CN1C[C@@H](c2cc(F)c(F)c(F)c2)CC1=O` [UCB-J], the Kd [5] is given as 2.6 ± 0.25 nM.

With `Cc1cnccc1CN1C[C@@H](c2cc(F)cc(F)c2)CC1=O` [[^18F]SynVesT-1, (R)-4-(3-Fluoro-5-(fluoro-^18F)phenyl)-1-((3-methylpyridin-4-yl)methyl)pyrrolidin-2-one] the Kd ([3]; mouse brain homogenate, 37 °C, 30 min, Kd=Ki=IC50−[radioligand]) was 19.6 ± 1.38 nM and the Kd ([4]; WT mouse brain sections, nonspecific binding with 1 mM levetiracetam) was 9.8 ± 1.7 nM.

In the case of `Cc1cnccc1CN1C[C@@H](c2cc(F)cc(F)c2)CC1=O` [SynVesT-1], the Ki [6] is listed as 2.2 nM.

— article PMC8105262 (Molecular imaging and biology, 2020)
